This is one part of a sample in which hits are shown more often than they occur.
CHOP inhibitor: inhibitors of CHOP promoter induction, primary screen, cell-based, unfolded protein response, luciferase reporter; 220,000 tested, 3.8% active; AID 2732, 2010; CHO-K1 CHOP-promoter luciferase, tunicamycin-induced, 15-18 h; inhibition, % at 10 µM;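 active = compounds that reduced the stress-induced luciferase reporter signal by more than about 70% of percent inhibition, limit read from the data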;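 also: 0% = tunicamycin plus vehicle and 100% = wells without tunicamycin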
A1 inh: caspase 3/7 activation in MEF A1-2A-BIM cells, primary screen, A1 inhibitor project, cell-based, luminescence, HTS. Caspase-Glo 3/7 luminescence, 3 h; percent of clofoctol response, vehicle zero. caspase activation, % (test concentration not listed). 330,000 tested, 0.066% active;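 active = over half of replicate activation scores above 10%, or exactly half above 10 with the replicate mean above 10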
XBP1 UPR activ: activators of adaptive XBP1 UPR arm, primary screen, cell-based, CHO-XBP1 luciferase reporter, luminescence, uHTS; IRE1-XBP1 UPR activation; percent of tunicamycin response, DMSO as zero; activation, % at 20 µM; 330,000 tested, 0.33% active; AID 463104, 2010;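 active = versus positive control, 20 µM dose yields 30% or more activation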;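 also: 100% = tunicamycin at 10 µg/mL and 0% = DMSO only wells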
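Material: CHO cell line with stable XBP1 luciferase reporter; buffer or medium: F12 medium containing 10% fetal bovine serum; compound: single point, 20 µM final compound, 1% DMSO; incubation: 6 h treatment, 37 °C; measured by: glow luminescence from Steady-Glo reagent; evaluation: activation, % of tunicamycin; control set: tunicamycin high, DMSO low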
CHOP UPR activ: activators of apoptotic CHOP UPR arm, primary screen, cell-based, CHO-CHOP luciferase reporter, luminescence, uHTS. UPR activation; percent of tunicamycin response over DMSO baseline. activation, % at 10 µM. 330,000 tested, 0.34% active;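 active = at 10 µM dose, activation of 40% or more, normalized to positive control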;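 also: 100% = tunicamycin at 10 µg/mL and 0% = DMSO alone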
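Test system: CHO CHOP reporter cells. Input: 500 CHO-CHOP cells per well. Medium: F12 with 10% FBS. Technique: luciferase luminescence. Measure: percent activation relative to tunicamycin control. Dosing: 10 µM compound, 0.5% DMSO. Timing: 16-18 h cell attachment, then 6 h compound exposure, 37 °C.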
CHOP confirm: retest of CHOP induction inhibitors, confirmation, cell-based | CHO-CHOP promoter luciferase reporter, tunicamycin-induced, luminescence | 2,100 tested, 45% active | shares compounds with CHOP inhibitor | inhibition, % at 10 µM;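 active = mean of three repeat readings of reporter signal inhibition above a set limit, cut at about 70% in these data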;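 also: 0% = tunicamycin plus vehicle and 100% = wells lacking tunicamycin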
Numbers without * were called inactive; . = no result given.

SMILES	CHOP inhibitor	A1 inh	XBP1 UPR activ	CHOP UPR activ	others
Cc1ccc(C(C(=O)NC2CCCCC2)N(C(=O)Cc2c[nH]c3ccccc23)c2ccccc2C)o1 (stereo not given)	100*	0	10	3	CHOP confirm=86*
COc1ccc(NC(=O)CN(C)C(=O)c2cccc(S(=O)(=O)Nc3ccc(F)cc3)c2)cc1	.	1	1	-1
Cc1cc(/C=C2\C(=O)NN(c3ccccc3)C2=O)c(C)n1-c1ccccc1O	96*	-8	2	5	CHOP confirm=15
Cc1ccc(Nc2nc(N)c([N+](=O)[O-])c(NCc3ccccc3)n2)cc1	104*	1	17	2	CHOP confirm=35
O=C(Oc1c(CN2CCOCC2)cc(Cl)c2cccnc12)c1ccccc1	4	0	16	14
Cc1ccc(-n2c(SCC(=O)N(C)C3CCS(=O)(=O)C3)nc3ccccc3c2=O)c(C)c1 (stereo not given)	.	0	-3	1
COc1ccc(NC(=O)c2cccc3c2C(=O)c2ccc(-c4cnc(OC)nc4)cc2S3(=O)=O)cc1	.	0	1	2
O=C(N/N=C/c1cccc([N+](=O)[O-])c1)c1cccc2cc[nH]c12	101*	-1	-2	2	CHOP confirm=-14
COc1cc2ccccc2cc1C(=O)N1CCc2ccccc21	.	.	-3	0
Cc1cccc(N2CCN(C(=O)CS(=O)(=O)Cc3nc(-c4ccccc4F)oc3C)CC2C)c1 (stereo not given)	98*	0	-3	0	CHOP confirm=80*
C/C(=N\NC(=O)COc1ccccc1-c1ccccc1)c1ccc(O)cc1O	104*	2	1	2	CHOP confirm=46
Cc1cc(NC(=O)c2nn(C)c(C)c2Br)no1	.	-2	1	3
CCN(C(=O)c1cc(S(=O)(=O)N2CCc3ccccc32)cn1C)c1ccccc1	.	.	-2	4
Cc1cccc(OCC(=O)N/N=C/c2cccn2C)c1	-4	1	1	3
Cc1nonc1NC(=O)CSc1nc(C23CC4CC(CC(C4)C2)C3)nc2ccccc12	100*	1	-1	0	CHOP confirm=-2
COc1cc(/C=C(/C#N)c2nc3ccccc3c(=O)[nH]2)ccc1O	102*	-8	3	6	CHOP confirm=112*
O=C(O)CCC(=O)NCc1c(Cl)cccc1Sc1ccc(Cl)cc1	16	0	0	0
Cc1ccc(-c2noc(CCCC(=O)NCC3CCCO3)n2)cc1 (stereo not given)	.	0	-7	-2
Cc1nc2sccn2c(=O)c1S(=O)(=O)N1CCN(c2cccc(Cl)c2)CC1	.	-1	3	-1
Cc1cc(C)n(-c2nc3c(c(=O)[nH]c(=O)n3C)n2CC(O)COc2ccccc2)n1 (stereo not given)	33	1	0	-1
COc1ccc(/C=N/N(Cc2ccccc2)c2ccccc2)cc1O	104*	1	2	3	CHOP confirm=12
COc1cc(/C=C/C(=O)Nc2cccc(S(=O)(=O)NC3=NCCCCC3)c2)ccc1OCC#N	.	0	-1	0
Cc1cccc(C(=O)NC(=S)NNC(=O)c2ccc(Cl)cc2)c1	107*	0	.	.	CHOP confirm=53
O=C(CCCOc1ccc(Cl)cc1Cl)NNC(=O)c1ccc(NC(=O)c2ccccc2)cc1	-30	1	1	0
Cc1ccc(S(=O)(=O)N2CCN(CCOc3cccc(C)c3)CC2)cc1	.	0	-1	0
SMILES	CHOP inhibitor	A1 inh	XBP1 UPR activ	CHOP UPR activ	others
N#CC(C#N)=C1C=CC=CN1/C(=C\c1ccccc1Cl)C(=O)c1ccccc1	107*	14*	.	.	CHOP confirm=125*
CCOc1cc(C(=O)N=c2sccn2C)ccc1OC(F)F	.	0	-1	1
CCOC(=O)c1[nH]c2ccc(OC)cc2c1NC(=O)/C=C/c1ccc2c(c1)OCO2	102*	0	2	4	CHOP confirm=-17
Cc1nnc(SC(C)C(=O)Nc2ccc(S(=O)(=O)N3CCCCC3)cc2)s1 (stereo not given)	100*	-1	-3	1	CHOP confirm=12
Cc1nc(N2CCN(c3ccccc3)CC2)[nH]c(=O)c1Cc1cccc2ccccc12	97*	0	17	6	CHOP confirm=-4
Cc1ccccc1Sc1ccc(N)cn1	.	0	2	2
CC(C)Cn1c(N)c(C(=O)COC(=O)C2CCCCC2)c(=O)n(C)c1=O	100*	0	1	0	CHOP confirm=78*

Compound activity as filed in PubChem BioAssay.
